Test [1] addresses T1, Melanocyte-stimulating hormone receptor (Homo sapiens, UniProt Q01726). Nature of the test: Maximum effect on human MC1R expressed in HEK293 cells assessed as intracellular cAMP accumulation at 0.0001 to 10 uM. It counts as functional, cell-based. The essentials: (§1)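 Transfected HEK293 cells, grown in MEM with 10% FBS, seeded 48 h before assay (50,000 cells/well). Cells preincubated 1 min at 37 °C in Earle's balanced salt solution with IBMX, then exposed 3 min at 37 °C to peptide at 10−10 to 10−5 M. Reaction stopped with ice-cold Tris/EDTA and boiling for 7 min. cAMP in supernatant measured by [3H]cAMP/PKA competition against a standard curve. EC50 from nonlinear least-squares fit, two experiments in triplicate.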
Background: Cyclic AMP is a second messenger, typically raised through Gs and lowered through Gi signalling.
Target sequence in this assay (Q01726 whole entry, looked up): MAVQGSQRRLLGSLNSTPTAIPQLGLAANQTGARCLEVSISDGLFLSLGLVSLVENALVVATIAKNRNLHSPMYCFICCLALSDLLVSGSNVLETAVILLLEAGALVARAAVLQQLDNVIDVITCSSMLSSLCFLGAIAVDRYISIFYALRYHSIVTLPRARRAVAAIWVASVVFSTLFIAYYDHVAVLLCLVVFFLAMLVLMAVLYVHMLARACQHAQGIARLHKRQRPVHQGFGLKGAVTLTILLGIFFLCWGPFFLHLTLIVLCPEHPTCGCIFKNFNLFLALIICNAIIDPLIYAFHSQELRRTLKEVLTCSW

In test [2] the target is T2, Melanocortin receptor 3 (Homo sapiens, UniProt P41968). Description: Maximum effect on human MC3R expressed in HEK293 cells assessed as intracellular cAMP accumulation at 0.0001 to 10 uM. Format: functional, cell-based. The essentials: as §1
For test [3], the target named is T3, Melanocortin receptor 4 (Homo sapiens, UniProt P32245). Nature of the test: Maximum effect on human MC4R expressed in HEK293 cells assessed as intracellular cAMP accumulation at 0.0001 to 10 uM. Format: functional, cell-based. The gist of the method:
as §1

Test [4] deals with T4, Melanocortin receptor 5 (Homo sapiens, UniProt P33032). Description: Maximum effect on human MC5R expressed in HEK293 cells assessed as intracellular cAMP accumulation at 0.0001 to 10 uM. It counts as functional, cell-based. The essentials:
as §1

Test [5] deals with T1, Melanocyte-stimulating hormone receptor. Description: Displacement of [125I]NDPalphaMSH from human MC1R expressed in HEK293 cells. Format: cell-based. The gist of the method:
(§2)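 Whole HEK293 cells stably expressing the receptor, seeded 48 h before assay (50,000 cells/well), washed with MEM/25 mM bicarbonate. Cells lysed with NaOH/Triton X-100 and counted by gamma counting. IC50 from nonlinear least-squares fit, two experiments in triplicate.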
In general terms: In a radioligand displacement assay an active substance lowers the binding of a labelled ligand.
Target sequence in this assay (Q01726 whole entry): as the sequence (Q01726 whole entry, looked up) above

The target is the same in test [6]. Nature of the test: Effect on human MC1R expressed in HEK293 cells assessed as intracellular cAMP accumulation. It counts as functional, cell-based. The gist of the method: as §1
Target sequence in this assay (Q01726 whole entry): as the sequence (Q01726 whole entry, looked up) above
In test [7] the target is T2, Melanocortin receptor 3. Description: Displacement of [125I]NDPalphaMSH from human MC3R expressed in HEK293 cells. Format: cell-based. The essentials: as §2
In test [8] the target is T2, Melanocortin receptor 3. Description: Effect on human MC3R expressed in HEK293 cells assessed as intracellular cAMP accumulation. It counts as functional, cell-based. The essentials:
as §1

Test [9] has as its target T3, Melanocortin receptor 4. Description: Displacement of [125I]NDPalphaMSH from human MC4R expressed in HEK293 cells. It counts as cell-based. The gist of the method: as §2
The target in test [10] is T3, Melanocortin receptor 4. Description: Effect on human MC4R expressed in HEK293 cells assessed as intracellular cAMP accumulation. It counts as functional, cell-based. The essentials: as §1
For test [11], the target named is T4, Melanocortin receptor 5. Nature of the test: Displacement of [125I]NDPalphaMSH from human MC5R expressed in HEK293 cells. It counts as cell-based. The essentials:
as §2

The target of test [12] is T4, Melanocortin receptor 5. Description: Effect on human MC5R expressed in HEK293 cells assessed as intracellular cAMP accumulation. Format: functional, cell-based. The gist of the method: as §1

T3 sequence (P32245 whole entry): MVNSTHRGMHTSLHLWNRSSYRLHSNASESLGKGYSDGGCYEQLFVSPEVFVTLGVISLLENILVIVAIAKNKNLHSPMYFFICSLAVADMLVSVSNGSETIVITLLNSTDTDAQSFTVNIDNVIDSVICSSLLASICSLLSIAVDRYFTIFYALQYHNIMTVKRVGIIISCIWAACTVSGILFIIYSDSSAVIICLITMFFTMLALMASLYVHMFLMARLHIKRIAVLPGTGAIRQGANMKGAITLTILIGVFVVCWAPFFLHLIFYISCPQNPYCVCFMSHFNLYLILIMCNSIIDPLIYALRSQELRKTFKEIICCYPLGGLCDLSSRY
T4 sequence (P33032 whole entry): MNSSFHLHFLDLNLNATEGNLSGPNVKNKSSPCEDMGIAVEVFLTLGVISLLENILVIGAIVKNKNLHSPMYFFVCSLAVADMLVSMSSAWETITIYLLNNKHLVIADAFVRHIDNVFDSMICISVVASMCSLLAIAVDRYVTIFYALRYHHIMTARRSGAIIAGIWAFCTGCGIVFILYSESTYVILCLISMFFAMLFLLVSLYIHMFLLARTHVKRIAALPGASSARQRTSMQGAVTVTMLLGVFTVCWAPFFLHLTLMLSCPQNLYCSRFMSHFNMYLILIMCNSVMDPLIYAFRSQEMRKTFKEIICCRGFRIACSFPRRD
T2 sequence (P41968 whole entry): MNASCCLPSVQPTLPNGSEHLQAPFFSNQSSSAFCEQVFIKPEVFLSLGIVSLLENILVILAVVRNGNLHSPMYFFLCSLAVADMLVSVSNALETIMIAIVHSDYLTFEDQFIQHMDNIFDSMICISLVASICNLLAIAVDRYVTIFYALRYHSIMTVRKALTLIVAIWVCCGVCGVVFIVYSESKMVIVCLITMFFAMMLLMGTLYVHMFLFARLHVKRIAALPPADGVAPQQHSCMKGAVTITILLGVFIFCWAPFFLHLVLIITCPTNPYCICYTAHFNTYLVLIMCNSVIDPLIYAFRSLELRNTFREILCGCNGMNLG

With `CCCC[C@H](N)C(=O)N[C@H]1CC(=O)NCCCC[C@@H](C(N)=O)NC(=O)[C@H](Cc2c[nH]c3ccccc23)NC(=O)[C@H](CCCNC(=N)N)NC(=O)[C@@H](Cc2ccc(Cl)cc2)N2Cc3ccccc3CC(NC1=O)C2=O` (stereo not given in full), the Activity was 60% in [1], 55% on Melanocortin receptor 3 [2], 33% at Melanocortin receptor 4 [3] and 45% on Melanocortin receptor 5 [4].
For the molecule `CCCC[C@H](NC(C)=O)C(=O)N[C@@H](CC(=O)O)C(=O)N[C@H]1Cc2ccccc2CN([C@H](Cc2ccccc2)C(=O)N[C@@H](CCCN=C(N)N)C(=O)N[C@@H](Cc2c[nH]c3ccccc23)C(=O)N[C@@H](CCCCN)C(N)=O)C1=O`, the IC50 – broadly, the concentration needed to halve the response being measured – is more than 10 µM in test [5] (hek293), more than 10000 nM at Melanocortin receptor 3 [7] (hek293), more than 10000 nM at Melanocortin receptor 4 [9] (hek293) and more than 10000 nM at Melanocortin receptor 5 [11] (hek293). The EC50 (in general, the concentration needed to bring the measured effect to its halfway point) in [6] (hek293) was more than 10000 nM; at Melanocortin receptor 3 [8] (hek293), more than 10 µM; on Melanocortin receptor 4 [10] (hek293), more than 10 µM; at Melanocortin receptor 5 [12] (hek293) it was more than 10000 nM.
Consider `CCCC[C@H](N)C(=O)N[C@H]1CC(=O)NCCCC[C@@H](C(N)=O)NC(=O)[C@H](Cc2c[nH]c3ccccc23)NC(=O)[C@H](CCCN=C(N)N)NC(=O)[C@@H](Cc2ccc(Cl)cc2)N2Cc3ccccc3CC(NC1=O)C2=O` (stereo not given in full), for which the IC50 in test [5] was more than 1 µM; at Melanocortin receptor 3 [7], 29 nM; at Melanocortin receptor 4 [9], 2000 nM; at Melanocortin receptor 5 [11], 123 nM. Further, the EC50 in test [6] was 900 nM; at Melanocortin receptor 3 [8], more than 1 µM; at Melanocortin receptor 4 [10], 3.2 µM; at Melanocortin receptor 5 [12], 180 nM.
Consider `CCCC[C@H](N)C(=O)N[C@H]1CC(=O)NCCCC[C@@H](C(N)=O)NC(=O)[C@H](Cc2c[nH]c3ccccc23)NC(=O)[C@H](CCCNC(=N)N)NC(=O)[C@@H](Cc2ccc3ccccc3c2)NC(=O)[C@H](Cc2cnc[nH]2)NC1=O`, for which, in test [1], the Activity worked out at 100%.
On to `CCCC[C@@H](NC(C)=O)C(=O)N[C@@H](CC(=O)O)C(=O)NC1Cc2ccccc2CN([C@@H](Cc2ccccc2)C(=O)N[C@@H](CCCNC(=N)N)C(=O)N[C@@H](Cc2c[nH]c3ccccc23)C(=O)N[C@@H](CCCCN)C(N)=O)C1=O` (stereo not given in full), for which the Activity (in test [1]; at Melanocortin receptor 3 [2]; at Melanocortin receptor 4 [3]; on Melanocortin receptor 5 [4]) was 0% each time.

(Values after ChEMBL document CHEMBL1147202, “Novel selective human melanocortin-3 receptor ligands: use of the 4-amino-1,2,4,5-tetrahydro-2-benzazepin-3-one (Aba) scaffold” (Bioorg Med Chem Lett, 2007).)
